The source of these data is paper PMC4104500 (Biochemistry, 2013).

The target in experiment [1] is Human wild type CIB1 (calcium and integrin binding protein 1) (human) (UniProt Q99828). As to the kind of experiment: ITC.
For experiment [2], the target named is T1, CIB1 (Homo sapiens, UniProt Q99828).
T1 sequence (Q99828 1-191): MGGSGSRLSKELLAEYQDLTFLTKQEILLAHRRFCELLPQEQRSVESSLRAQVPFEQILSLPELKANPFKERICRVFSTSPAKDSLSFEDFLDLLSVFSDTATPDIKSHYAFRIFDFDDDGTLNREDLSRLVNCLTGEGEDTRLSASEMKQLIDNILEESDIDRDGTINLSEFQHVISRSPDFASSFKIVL
As to the kind of experiment: Isothermal titration calorimetry. Format: binding. The method in brief: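 Recombinant CIB1 from E. coli BL21(DE3), His tag removed by TEV, dialyzed into 50 mM HEPES pH 7.4, 150 mM NaCl, 0.1 mM CaCl₂ unless otherwise noted, at 100 µM in cell. Peptides (0.8–1 mM, same buffer) injected as 10 µL every 300 s at 15 °C or 26 °C. Dilution heats taken from post-saturation injections; one-site fit; TΔS and ΔG calculated.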
For orientation: ITC needs no label: the signal is the heat of the interaction.

Experiment [3] addresses T2, Human wild type CIB1 (calcium and integrin binding protein 1) (human, UniProt Q99828 1-191).
T2 sequence (looked up): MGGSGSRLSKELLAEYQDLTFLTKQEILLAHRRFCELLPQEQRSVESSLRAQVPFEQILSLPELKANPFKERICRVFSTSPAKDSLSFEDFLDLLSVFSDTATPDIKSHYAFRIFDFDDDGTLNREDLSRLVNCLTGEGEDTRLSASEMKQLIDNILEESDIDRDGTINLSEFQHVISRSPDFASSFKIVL
As to the kind of experiment: pull-down.

Experiment [4] has as its target T2, Human wild type CIB1 (calcium and …). As to the kind of experiment: ITC.
Setting [5] is: ITC buffer without any NaCl, calculated value.

By Kd is commonly meant the free concentration of one partner at which half of the binding sites on the other are occupied at equilibrium, for simple one-to-one binding. Usually stoichiometry N stands for the number of molecules, sites or subunits per partner or assembly.

For “integrin α4 cytoplasmic tail (CT) peptide”, the dH in experiment [1] turned out to be 7.82 kcal/mol.

Take “αIIb: synthetic cytoplasmic tail (CT) peptide of integrin αIIb; sequence in Table S1”: the TΔS in experiment [2] (ITC buffer with 150 mM NaCl, calculated from ΔG = ΔH − TΔS) is 4.09 kcal/mol; in experiment [2] (setting [5]), -0.574 kcal/mol. The ΔG in experiment [2] (ITC buffer with 150 mM NaCl, calculated from ΔG = −RT ln Ka) is -7.98 kcal/mol; in experiment [2] (setting [5]), -7.58 kcal/mol.

B1: MBP-αIIb cytoplasmic tail fusion protein (domain or fragment, human, UniProt P08514 1014-1039, looked up)
chain: LVLAMWKVGFFKRNRPPLEEDDEEGE
As to B1, the binding result in experiment [3] is recorded as “binds”.

B2: integrin αV cytoplasmic tail (CT) peptide, wild type (peptide)
chain: LVFVMYRMGFFKRVRPPQEEQEREQLQPHENGEGNSET
Regarding B2, in experiment [4], the dissociation constant (Kd) was 4.3 µM, the dH was 1.74 kcal/mol and the “stoichiometry N” value was found to be 0.9.

B3: MBP-αV cytoplasmic tail fusion protein (domain or fragment, human, UniProt P06756 1011-1048, looked up)
chain: LVFVMYRMGFFKRVRPPQEEQEREQLQPHENGEGNSET
Consider B3, for which the binding result in experiment [3] was “binds”.

B4: integrin α5 cytoplasmic tail (CT) peptide (peptide)
chain: LIYILYKLGFFKRSLPYGTAMEKAQLKPPATSDA
As for B4, in experiment [4], the Kd amounted to 6.9 µM, the dH came out at 5.11 kcal/mol and the “stoichiometry N” value was 0.9.

B5: integrin αL cytoplasmic tail (CT) peptide (peptide)
chain: IFIVLYKVGFFKRNLKEKMEAGRGVPNGIPAEDSEQLASGQEAGDPGCLKPLHEKDSESGGGKD
Regarding B5, in experiment [4], the dissociation constant Kd was 3.2 µM, the dH worked out at 1.96 kcal/mol and the “stoichiometry N” value was 1.1.

B6: integrin α3 cytoplasmic tail (CT) peptide (peptide)
chain: IILLLWKCGFFKRARTRALYEAKRQKAEMKSQPSETERLTDDY
As to B6, in experiment [4], the dissociation constant (Kd) amounted to 5.1 µM, the dH was 1 kcal/mol and the “stoichiometry N” value was determined as 1.
